Results on 5 molecules are retold here after ChEMBL document CHEMBL1821654, “Synthesis and biological evaluation of analogues of M6G” (2011).

Calls of active or inactive are those of the source.

Assay [1] has as its system Mus musculus. Description: Analgesic activity in sc dosed Swiss mouse assessed as assessed as thermal-stimulus induced tail flick latency after 30 mins. The following applies: 0.5 h.
The subject of assay [2] is Mus musculus. Kind of assay: Analgesic activity in Swiss mouse assessed as maximum possible tail flick latency at 1.25 mg/kg, sc. The class given is functional. Particulars: route subcutaneous. The gist of the method:
(§1)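 Male Swiss mice, 12 per group, were given compound subcutaneously at doses between 1.25 and 30 mg/kg. Analgesia was measured by tail-flick with an 8 s cut-off to avoid tissue damage. Readings were taken several times from 20 to 120 min after dosing. Inhibition was expressed as percent maximum possible effect (%MPE) by the D'Amour–Smith method.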

Assay [3] has as its system Mus musculus. Kind of assay: Analgesic activity in Swiss mouse assessed as maximum possible tail flick latency at 1.25 mg/kg, sc upto 120 mins. The class given is functional, organism-based. Also noted: dose 1.25 mg/kg. A digest of the protocol:
as §1

The test system of assay [4] is Mus musculus. Description: Analgesic activity in Swiss mouse assessed as maximum possible tail flick latency at 10 mg/kg, po. The class given is functional. The gist of the method: (§2)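 Compound was given […] to male Swiss mice, 12 per group. Analgesia was measured by tail-flick with an 8 s cut-off. Responsiveness was read several times from 20 to 120 min after dosing. Tail-flick inhibition was expressed as percent maximum possible effect (%MPE) by the D'Amour–Smith method.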

The test system of assay [5] is Mus musculus. Kind of assay: Analgesic activity in po dosed Swiss mouse assessed as thermal-stimulus induced tail flick latency. The class given is functional. A digest of the protocol:
as §2

Assay [6] has as its system Mus musculus. Kind of assay: Analgesic activity in sc dosed Swiss mouse assessed as assessed as thermal-stimulus induced tail flick latency after 60 mins. The class given is functional. Particulars: 1 h.

For the molecule `CN1CC[C@]23c4c5ccc(O)c4O[C@H]2[C@@H](O)C=C[C@H]3[C@H]1C5` [MORPHINE], the ED50 in the assay with Mus musculus [1] stood at 4.4 mg/kg.

In the case of `Cc1nnc([C@H]2O[C@@H](O[C@H]3C=C[C@H]4[C@H]5Cc6ccc(O)c7c6[C@@]4(CCN5C)[C@H]3O7)[C@H](O)[C@@H](O)[C@@H]2O)o1.O=C(O)C(F)(F)F`, the MPE in the assay with Mus musculus [2] is given as 80%. In addition, the result in the assay with Mus musculus [3] was Active.

As to `CN1CC[C@]23c4c5ccc(O)c4O[C@H]2[C@@H](O[C@@H]2O[C@H](c4nc6n(n4)CCC(O)N6)[C@@H](O)[C@H](O)[C@H]2O)C=C[C@H]3[C@H]1C5.O=C(O)C(F)(F)F` (stereo not given in full), the MPE in the assay with Mus musculus [2] was 80%. In the assay with Mus musculus [3], the outcome was Active.

Take `CN1CC[C@]23c4c5ccc(O)c4O[C@H]2[C@@H](O[C@@H]2O[C@H](c4nnn[nH]4)[C@@H](O)[C@H](O)[C@H]2O)C=C[C@H]3[C@H]1C5.O=C(O)C(F)(F)F`: the MPE was found to be 80% in the assay with Mus musculus [2] and 78% in the assay with Mus musculus [4]. Also, the result in the assay on Mus musculus [3] was Active. Besides, the ED50 in the assay with Mus musculus [5] amounted to 2.5 mg/kg.

In the case of `CN1CC[C@]23c4c5ccc(O)c4O[C@H]2[C@@H](O[C@@H]2O[C@H](C(=O)O)[C@@H](O)[C@H](O)[C@H]2O)C=C[C@H]3[C@H]1C5` [MORPHINE GLUCURONIDE], the ED50 in the assay with Mus musculus [6] came out at 2.7 mg/kg.
